Columns and labels:
[1] = target: T1, Neprilysin (Mus musculus) (UniProt Q61391); test: Inhibition of Neutral Endopeptidase activity was measured by using the displacement of [3H]HACBOGly from mouse kidney after 16h oral administration; set-up: scale not given: the % may be the effect or the level left
T1 sequence (whole entry): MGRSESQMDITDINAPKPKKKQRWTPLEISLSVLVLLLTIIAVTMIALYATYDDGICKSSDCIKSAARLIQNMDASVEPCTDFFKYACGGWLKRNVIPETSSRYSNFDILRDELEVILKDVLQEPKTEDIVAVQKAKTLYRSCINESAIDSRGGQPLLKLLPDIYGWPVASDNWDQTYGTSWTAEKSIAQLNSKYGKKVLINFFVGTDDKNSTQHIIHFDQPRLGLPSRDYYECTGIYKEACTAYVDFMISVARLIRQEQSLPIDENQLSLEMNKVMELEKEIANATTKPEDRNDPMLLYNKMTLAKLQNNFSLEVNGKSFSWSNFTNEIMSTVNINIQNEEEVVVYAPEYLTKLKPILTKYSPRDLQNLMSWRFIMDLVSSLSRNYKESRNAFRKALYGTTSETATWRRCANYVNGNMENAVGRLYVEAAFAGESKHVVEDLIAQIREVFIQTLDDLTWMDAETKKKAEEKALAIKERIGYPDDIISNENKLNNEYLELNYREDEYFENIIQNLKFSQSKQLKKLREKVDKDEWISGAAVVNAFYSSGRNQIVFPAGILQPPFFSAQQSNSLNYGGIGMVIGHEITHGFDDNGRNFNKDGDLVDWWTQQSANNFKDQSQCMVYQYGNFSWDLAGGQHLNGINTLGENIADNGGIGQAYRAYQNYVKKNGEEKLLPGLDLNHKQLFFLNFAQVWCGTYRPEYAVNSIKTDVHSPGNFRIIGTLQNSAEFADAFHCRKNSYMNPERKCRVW
Method in brief: (§1)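 Mice dosed orally at 2.6 X 10-6 mol/kg in 10% ethanol/10% cremophor/80% water. [3H]HACBOGly (1 uCi) injected iv at intervals after dosing. Kidneys taken 15 min later, homogenized in 50 mM Tris-HCl pH 7.4 at 4 °C and filtered, radioactivity counted. Inhibition expressed as percent displacement versus control. Nonspecific binding defined with coinjected retrothiorphan (10.000 eq).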

[2] = target: T1, Neprilysin (Mus musculus); test: Inhibition of Neutral Endopeptidase activity was measured by using the displacement of [3H]HACBOGly from mouse kidney after 8 hr oral administration; set-up: scale not given: the % may be the effect or the level left; method in brief: as §1
[3] = target: T1, Neprilysin (Mus musculus); test: Inhibition of Neutral Endopeptidase activity was measured by using the displacement of [3H]HACBOGly from mouse kidney after 2 hr oral administration; set-up: scale not given: the % may be the effect or the level left; method in brief: as §1
[4] = target: T2, Angiotensin-converting enzyme (Mus musculus) (UniProt P09470); test: In vivo inhibition of lung ACE was observed at 30 min after oral administration of the compound; assay type: organism-based; set-up: concentration or dose not given beside the values
T2 sequence (whole entry): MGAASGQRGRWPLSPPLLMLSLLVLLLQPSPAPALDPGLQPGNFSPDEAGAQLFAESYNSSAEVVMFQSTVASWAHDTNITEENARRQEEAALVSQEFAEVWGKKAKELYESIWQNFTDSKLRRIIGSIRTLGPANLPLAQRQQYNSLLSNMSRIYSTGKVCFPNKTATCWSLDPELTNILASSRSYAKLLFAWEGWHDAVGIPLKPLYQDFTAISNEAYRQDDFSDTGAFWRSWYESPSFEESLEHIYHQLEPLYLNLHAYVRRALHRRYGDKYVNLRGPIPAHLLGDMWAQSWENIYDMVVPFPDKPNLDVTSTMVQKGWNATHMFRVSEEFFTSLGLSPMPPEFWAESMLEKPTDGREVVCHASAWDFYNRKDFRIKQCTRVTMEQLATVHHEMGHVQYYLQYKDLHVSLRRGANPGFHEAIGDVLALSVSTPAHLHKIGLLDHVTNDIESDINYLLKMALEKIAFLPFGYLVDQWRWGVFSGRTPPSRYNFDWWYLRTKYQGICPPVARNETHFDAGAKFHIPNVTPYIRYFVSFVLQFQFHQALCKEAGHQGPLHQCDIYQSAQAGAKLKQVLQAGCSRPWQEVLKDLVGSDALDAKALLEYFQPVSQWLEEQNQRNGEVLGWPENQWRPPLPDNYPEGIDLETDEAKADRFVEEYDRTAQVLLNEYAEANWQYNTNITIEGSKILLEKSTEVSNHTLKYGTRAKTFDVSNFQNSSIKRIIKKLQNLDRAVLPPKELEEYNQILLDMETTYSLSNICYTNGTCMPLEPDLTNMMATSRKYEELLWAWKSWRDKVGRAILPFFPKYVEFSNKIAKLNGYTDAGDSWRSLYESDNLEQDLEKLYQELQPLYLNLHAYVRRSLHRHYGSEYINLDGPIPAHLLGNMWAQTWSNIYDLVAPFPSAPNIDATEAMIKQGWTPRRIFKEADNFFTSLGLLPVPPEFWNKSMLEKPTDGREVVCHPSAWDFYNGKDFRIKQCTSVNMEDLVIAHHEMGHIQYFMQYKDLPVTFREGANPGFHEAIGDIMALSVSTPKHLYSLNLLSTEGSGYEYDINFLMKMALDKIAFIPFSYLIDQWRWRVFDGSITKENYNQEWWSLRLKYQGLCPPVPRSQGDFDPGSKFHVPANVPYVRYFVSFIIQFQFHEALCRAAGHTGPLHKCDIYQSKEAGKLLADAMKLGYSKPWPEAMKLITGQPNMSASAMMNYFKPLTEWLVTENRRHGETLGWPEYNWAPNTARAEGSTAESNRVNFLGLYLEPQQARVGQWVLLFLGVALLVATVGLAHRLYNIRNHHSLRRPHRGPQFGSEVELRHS

[5] = target: T1, Neprilysin (Mus musculus); test: Inhibition of Neutral Endopeptidase activity was measured by using the displacement of [3H]HACBOGly from mouse kidney after 1 hour oral administration; set-up: scale not given: the % may be the effect or the level left; method in brief: as §1
[6] = target: T1, Neprilysin (Mus musculus); test: Inhibition of Neutral Endopeptidase activity was measured by using the displacement of [3H]HACBOGly from mouse kidney after 4 hr oral administration; set-up: scale not given: the % may be the effect or the level left; method in brief: as §1
[7] = system: Mus musculus; test: In vivo inhibition of lung ACE was observed at 60 min after oral administration; assay type: functional; set-up: concentration or dose not given beside the values
[8] = target: T2, Angiotensin-converting enzyme (Mus musculus); test: In vivo inhibition of lung ACE was observed at 120 min after oral administration of the compound; assay type: functional, organism-based; set-up: concentration or dose not given beside the values
[9] = target: T2, Angiotensin-converting enzyme (Mus musculus); test: In vivo inhibition of lung ACE was observed at 240 min after oral administration of the compound; assay type: functional, organism-based; set-up: concentration or dose not given beside the values
[10] = target: T2, Angiotensin-converting enzyme (Mus musculus); test: Inhibition of lung Angiotensin Converting Enzyme (ACE) in mouse at a dose of 2.6*10e-5 mol/kg after 20 min oral administration
Method in brief: (§2)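 Prescreen in mice: single oral dose of 2.6 X 10-5 mol/kg of prodrug (thioacetyl and benzyl ester protected, tested as stereoisomer mixtures). Inhibition of binding of a tritiated ACE probe to lung measured 20 and 60 min after dosing. Mean ± SEM of three experiments, three mice each.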

[11] = target: T2, Angiotensin-converting enzyme (Mus musculus); test: (§3) In vivo inhibition of lung Angiotensin I converting enzyme in mouse at a dose of 2.6*10e-5 mol/kg after 60 min oral administration; assay type: organism-based; method in brief: as §2
[12] = system: Mus musculus; test: Time course of the in vivo inhibition (percent of control) of lung ACE was observed at 30 min after oral administration of the compound; assay type: functional; set-up: scale not given: the % may be the effect or the level left
[13] = system: Mus musculus; test: as §3; assay type: functional; method in brief: as §2

Control [1] [%] | Control [2] [%] | Control [3] [%] | Control [4] [%] | Control [5] [%] | Control [6] [%] | Control [8] [%] | Control [9] [%] | inhibition [10] [%] | inhibition [11] [%] | Compound | Control [7] [%] | Control [12] [%] | Inhibition [13] [%]
10 | 94 | 100 | 72 | 100 | 100 | 42 | 37 | – | – | C[C@H](NC(=O)[C@@H](CSC(=O)C12CC3CC(CC(C3)C1)C2)[C@@H](C)c1ccccc1)C(=O)O | 54 | – | –
– | – | – | – | – | – | – | – | 36 | 43 | CC(=O)SCC(C(=O)NCC(=O)OCc1ccccc1)C(C)c1ccccc1 (configuration not stated) | – | – | –
– | – | – | – | – | – | 21 | 2 | 54 | – | CC(=O)SCC(C(=O)N[C@@H](C)C(=O)OCc1ccccc1)C(C)c1ccccc1 (some centres not stated) | 46 | 41 | 44

Reference: ChEMBL document CHEMBL1127630, “New dual inhibitors of neutral endopeptidase and angiotensin-converting enzyme: rational design, bioavailability, and pharmacological responses in experimental hypertension” (J Med Chem, 1994)
